The source made the active and inactive calls. The rule behind the calls is not given here.
Assays:
Enterococcus faecalis = test: Antibacterial activity against Enterococcus faecalis after 16 to 20 hrs by broth microdilution method; type: functional
In short: (§1)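 Broth microdilution per CLSI in cation-adjusted Mueller-Hinton broth; 4-6 h cultures (~10⁸ CFU/mL) diluted to ~10⁶ CFU/mL and mixed 1:1 with twofold dilutions of water-dissolved compound (256 to 0.5 µg/mL). Incubated 16-20 h at 37 °C; MIC read visually. Each concentration run in duplicate, whole experiment repeated at least twice. MRSA, KPC and NDM-1 strains were clinical isolates.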

Escherichia coli [1] = test: Antibacterial activity against Escherichia coli ATCC 25922 after 16 to 20 hrs by broth microdilution method; type: functional; in short: as §1
Staphylococcus aureus [2] = test: Antibacterial activity against methicillin-resistant Staphylococcus aureus after 16 to 20 hrs by broth microdilution method; type: functional
In short: (§2)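 CLSI broth microdilution in cation-adjusted Mueller-Hinton broth. A 4-6 h culture was diluted to about 10⁶ CFU/mL and mixed 1:1 with twofold compound dilutions (256–0.5 µg/mL before mixing) prepared from aqueous stocks. Plates were incubated at 37 °C for 16-20 h. Each concentration was tested in duplicate, and the experiment was repeated at least twice.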

Klebsiella pneumoniae [3] = test: Antibacterial activity against carbapenemase-producing Klebsiella pneumoniae after 16 to 20 hrs by broth microdilution method; type: functional; in short: as §1
[4] = Hemolytic activity in sheep RBC after 1 hr; type: ADME, cell-based, Ovis aries, Erythrocyte; settings: sheep red blood cells (erythrocytes)
In short: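 Sheep RBCs suspended at 5% in PBS; 150 µL added to 50 µL compound dilutions (5120 to 10 µg/mL series). Incubated 1 h at 37 °C, then centrifuged; supernatant absorbance read at 540 nm. Lysis (%) = (A−A0)/(Atotal−A0)×100, with untreated 5% RBC as A0 and 0.1% Triton X-100 as total.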

Staphylococcus aureus [5] = test: Antibacterial activity against methicillin-resistant Staphylococcus aureus isolate M1 after 16 to 20 hrs by broth microdilution method; type: functional; in short: as §2
Staphylococcus aureus [6] = test: Antibacterial activity against methicillin-resistant Staphylococcus aureus isolate M2 after 16 to 20 hrs by broth microdilution method; type: functional; in short: as §2
Staphylococcus aureus [7] = test: Antibacterial activity against methicillin-resistant Staphylococcus aureus isolate M3 after 16 to 20 hrs by broth microdilution method; type: functional; in short: as §2
Staphylococcus aureus [8] = test: Antibacterial activity against methicillin-resistant Staphylococcus aureus isolate M5 after 16 to 20 hrs by broth microdilution method; type: functional; in short: as §2
Staphylococcus aureus [9] = test: Antibacterial activity against methicillin-resistant Staphylococcus aureus isolate M6 after 16 to 20 hrs by broth microdilution method; type: functional; in short: as §2
Staphylococcus aureus [10] = test: Antibacterial activity against methicillin-resistant Staphylococcus aureus isolate M7 after 16 to 20 hrs by broth microdilution method; type: functional; in short: as §2
Staphylococcus aureus [11] = test: Antibacterial activity against methicillin-resistant Staphylococcus aureus isolate M9 after 16 to 20 hrs by broth microdilution method; type: functional; in short: as §2
Staphylococcus aureus [12] = test: Antibacterial activity against methicillin-resistant Staphylococcus aureus isolate M10 after 16 to 20 hrs by broth microdilution method; type: functional; in short: as §2
Klebsiella pneumoniae [13] = test: Antibacterial activity against carbapenemase-producing Klebsiella pneumoniae isolate K2 after 16 to 20 hrs by broth microdilution method; type: functional; in short: as §1
Klebsiella pneumoniae [14] = test: Antibacterial activity against carbapenemase-producing Klebsiella pneumoniae isolate K3 after 16 to 20 hrs by broth microdilution method; type: functional; in short: as §1
Klebsiella pneumoniae [15] = test: Antibacterial activity against carbapenemase-producing Klebsiella pneumoniae isolate K4 after 16 to 20 hrs by broth microdilution method; type: functional; in short: as §1
Klebsiella pneumoniae [16] = test: Antibacterial activity against carbapenemase-producing Klebsiella pneumoniae isolate K7 after 16 to 20 hrs by broth microdilution method; type: functional; in short: as §1
Klebsiella pneumoniae [17] = test: Antibacterial activity against carbapenemase-producing Klebsiella pneumoniae isolate K8 after 16 to 20 hrs by broth microdilution method; type: functional; in short: as §1
Klebsiella pneumoniae [18] = test: Antibacterial activity against carbapenemase-producing Klebsiella pneumoniae isolate K9 after 16 to 20 hrs by broth microdilution method; type: functional; in short: as §1
Enterobacteriaceae [19] = test: Antibacterial activity against NDM-1-producing Enterobacteriaceae isolate N1 after 16 to 20 hrs by broth microdilution method; type: functional; in short: as §1
Enterobacteriaceae [20] = test: Antibacterial activity against NDM-1-producing Enterobacteriaceae isolate N2 after 16 to 20 hrs by broth microdilution method; type: functional; in short: as §1
Enterobacteriaceae [21] = test: Antibacterial activity against NDM-1-producing Enterobacteriaceae isolate N4 after 16 to 20 hrs by broth microdilution method; type: functional; in short: as §1
Enterobacteriaceae [22] = test: Antibacterial activity against NDM-1-producing Enterobacteriaceae isolate N5 after 16 to 20 hrs by broth microdilution method; type: functional; in short: as §1
Enterobacteriaceae [23] = test: Antibacterial activity against NDM-1-producing Enterobacteriaceae isolate N8 after 16 to 20 hrs by broth microdilution method; type: functional; in short: as §1
Staphylococcus aureus [24] = test: Bactericidal activity against methicillin-resistant Staphylococcus aureus after 20 to 24 hrs in presence of 50% serum by broth microdilution method; type: functional, organism-based
In short: (§3)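 MRSA at 10⁵ CFU/mL in 50% Mueller-Hinton broth plus 50% sheep serum, plasma or defibrinated whole blood. Serum and plasma were separated by centrifugation at 3,500 rpm for 10 min. Aqueous compound dilutions (512–4 µg/mL before mixing) were combined 1:3 with the suspension and incubated 20-24 h at 37 °C. Wells were plated on Mueller-Hinton agar for a further 20-24 h; MBC was taken as no colonies.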

Staphylococcus aureus [25] = test: Bactericidal activity against methicillin-resistant Staphylococcus aureus after 20 to 24 hrs in presence of 50% plasma by broth microdilution method; type: functional, organism-based; in short: as §3
Staphylococcus aureus [26] = test: Ratio of MBC for methicillin-resistant Staphylococcus aureus in presence of 50% serum to MBC for methicillin-resistant Staphylococcus aureus; type: functional; in short: as §3
Staphylococcus aureus [27] = test: Ratio of MBC for methicillin-resistant Staphylococcus aureus in presence of 50% plasma to MBC for methicillin-resistant Staphylococcus aureus; type: functional; in short: as §3
Staphylococcus aureus [28] = test: Ratio of MBC for methicillin-resistant Staphylococcus aureus in presence of 50% blood to MBC for methicillin-resistant Staphylococcus aureus; type: functional; in short: as §3
Escherichia coli [29] = test: Induction of cytoplasmic membrane depolarization in Escherichia coli ATCC 25922 at 20 ug/ml measured every 2 mins for 12 mins by diSC35 staining based fluorescence assay; type: functional, organism-based
In short: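 Mid-log cells (4–6 h) pelleted, washed and resuspended (~10^8 CFU/mL) in PBS for S. aureus, or in 5 mM HEPES, 5 mM glucose and 100 mM KCl (1:1:1) for E. coli. Preloaded with diSC35 (10 µM, 50 µL), 30 min for S. aureus and 40 min plus EDTA (200 µM, 50 µL) for E. coli. Baseline read 8 min (ex 622/em 670 nm), then compound added to 20 µg/mL final and read every 2 min for 12 min. Water control.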

Staphylococcus aureus [30] = test: Induction of inner membrane permeabilization in Staphylococcus aureus ATCC 29213 at 20 ug/ml measured every 2 mins for 12 mins by propidium iodide staining based fluorescence assay; type: functional, organism-based
In short: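 Mid-log cells (~10^8 CFU/mL) pre-incubated with propidium iodide (10 µM, 50 µL), 30 min for S. aureus and 40 min for E. coli. Fluorescence (ex 535/em 617 nm) read for 8 min, then compound added to 20 µg/mL final and monitored every 2 min for 12 min. Water-treated control.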

Escherichia coli [31] = test: Induction of outer membrane permeabilization in Escherichia coli ATCC 25922 at 20 ug/ml measured every 2 mins for 12 mins by NPN staining based fluorescence assay; type: functional, organism-based
In short: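 Mid-log E. coli (~10^8 CFU/mL) in black plates pre-incubated about 40 min with NPN (10 µM, 50 µL). Baseline read 8 min (ex 350/em 420 nm), then compound added to 20 µg/mL final and fluorescence followed every 2 min for 12 min. Water-treated control.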

| SMILES | MIC (Enterococcus faecalis) | MIC (Escherichia coli [1]) | MIC (Staphylococcus aureus [2]) | MIC (Klebsiella pneumoniae [3]) | HC50 at 1 h [4] | MIC (Staphylococcus aureus [5]) | MIC (Staphylococcus aureus [6]) | MIC (Staphylococcus aureus [7]) | MIC (Staphylococcus aureus [8]) | MIC (Staphylococcus aureus [9]) | MIC (Staphylococcus aureus [10]) | MIC (Staphylococcus aureus [11]) | MIC (Staphylococcus aureus [12]) | MIC (Klebsiella pneumoniae [13]) | MIC (Klebsiella pneumoniae [14]) | MIC (Klebsiella pneumoniae [15]) | MIC (Klebsiella pneumoniae [16]) | MIC (Klebsiella pneumoniae [17]) | MIC (Klebsiella pneumoniae [18]) | MIC (Enterobacteriaceae [19]) | further results |
| --- | --- | --- | --- | --- | --- | --- | --- | --- | --- | --- | --- | --- | --- | --- | --- | --- | --- | --- | --- | --- | --- |
| CCCCCCCCCCN(CCCCCCCCCC)C(=O)[C@@H](N)CCCN=C(N)N.Cl.Cl.Cl | 2 µg/mL | 8 µg/mL | 2 µg/mL | 4 µg/mL | 87 µg/mL | 2 µg/mL | 1 µg/mL | 2 µg/mL | 2 µg/mL | 2 µg/mL | 2 µg/mL | 2 µg/mL | 2 µg/mL | 4 µg/mL | 4 µg/mL | 4 µg/mL | 4 µg/mL | 4 µg/mL | 4 µg/mL | 4 µg/mL | MIC (Enterobacteriaceae [20]): 4 µg/mL; MIC (Enterobacteriaceae [21]): 4 µg/mL; MIC (Enterobacteriaceae [22]): 4 µg/mL; MIC (Enterobacteriaceae [23]): 4 µg/mL; Activity (Staphylococcus aureus [24]): Active; Activity (Staphylococcus aureus [25]): Active; Ratio (Staphylococcus aureus [26]): 1 - 2; Ratio (Staphylococcus aureus [27]): 2 - 4; Ratio (Staphylococcus aureus [28]): 8 - 16; Activity (Escherichia coli [29]): Active; Activity (Staphylococcus aureus [30]): Active; Activity (Escherichia coli [31]): Active |
| CCCCCCCCCN(CCCCCCCCC)C(=O)[C@@H](N)CCCN=C(N)N.Cl.Cl.Cl | 2 µg/mL | 2 µg/mL | 2 µg/mL | 4 µg/mL | 119 µg/mL | 2 µg/mL | 1 µg/mL | 1 µg/mL | 2 µg/mL | 2 µg/mL | 2 µg/mL | 2 µg/mL | 2 µg/mL | 4 µg/mL | 4 µg/mL | 2 µg/mL | 4 µg/mL | 4 µg/mL | 4 µg/mL | 4 µg/mL | MIC (Enterobacteriaceae [20]): 4 µg/mL; MIC (Enterobacteriaceae [21]): 4 µg/mL; MIC (Enterobacteriaceae [22]): 4 µg/mL; MIC (Enterobacteriaceae [23]): 2 µg/mL; Activity (Staphylococcus aureus [24]): Active; Activity (Staphylococcus aureus [25]): Active; Ratio (Staphylococcus aureus [26]): 1 - 2; Ratio (Staphylococcus aureus [27]): 2 - 4; Ratio (Staphylococcus aureus [28]): 8 - 16; Activity (Escherichia coli [29]): Active; Activity (Staphylococcus aureus [30]): Active; Activity (Escherichia coli [31]): Active |
| CCCCCCCCCN(CCCCCCCCC)C(=O)[C@@H](N)CCCCN.Cl.Cl | 1 µg/mL | 2 µg/mL | 0.5 µg/mL | 2 µg/mL | 133 µg/mL | 1 µg/mL | 1 µg/mL | 1 µg/mL | 1 µg/mL | 1 µg/mL | 1 µg/mL | 1 µg/mL | 0.5 µg/mL | 2 µg/mL | 2 µg/mL | 2 µg/mL | 2 µg/mL | 2 µg/mL | 2 µg/mL | 2 µg/mL | MIC (Enterobacteriaceae [20]): 2 µg/mL; MIC (Enterobacteriaceae [21]): 2 µg/mL; MIC (Enterobacteriaceae [22]): 2 µg/mL; MIC (Enterobacteriaceae [23]): 2 µg/mL; Activity (Staphylococcus aureus [24]): Active; Activity (Staphylococcus aureus [25]): Active; Ratio (Staphylococcus aureus [26]): 1 - 2; Ratio (Staphylococcus aureus [27]): 2 - 4; Ratio (Staphylococcus aureus [28]): 8 - 16; Activity (Escherichia coli [29]): Active; Activity (Staphylococcus aureus [30]): Active; Activity (Escherichia coli [31]): Active |
